Measurements reported in article PMC3286832 (Nature Communications, 2011).

Experiments:
[1] = test system: MPP8–GLP interaction in 293T cells; test: Co-immunoprecipitation of MPP8 and GLP in 293T cells; format: cell-based, human
Method in brief: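 293T cells (parental, or MPP8 stable knockdown for the chromodomain W80A mutant) were cotransfected with Flag-MPP8 and HA-GLP (WT, K199R, K205R or K209R) for 48 h. Lysates were immunoprecipitated with 1 μg anti-HA or anti-Flag on protein-G agarose, washed with IPH containing 300 or 600 mM NaCl, and analysed by western blot. Input was 5%.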

[2] = test system: hDNMT3A–MPP8 interaction in 293T cells; test: Co-immunoprecipitation of hDNMT3A and MPP8 in 293T cells; format: cell-based, human; details: immunoprecipitation–western
Method in brief: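 293T cells were transfected for 48 h with Myc-hDNMT3A constructs (WT or K47R; in one setup, co-expressed with HA–GLP in GLP stable-knockdown cells). IP used 1 μg anti-Myc with protein-G agarose and three washes in IPH containing 300 or 600 mM NaCl. Western used anti-Myc/MPP8; input was 1–2%.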

B1: MPP8 W80A: cage mutant of MPP8 chromodomain, Trp80 to alanine (protein)
chain: MEQVAEGARVTAVPVSAADSTEELAEVEEGVGVVGEDNDAAARGAEAFGDSEEDGEDVFEVEKILDMKTEGGKVLYKVRAKGYTSDDDTWEPEIHLEDCKEVLLEFRKKIAENKAKAVRKDIQRLSLNNDIFEANSDSDQQSETKEDTSPKKKKKKLRQREEKSPDDLKKKKAKAGKLKDKSKPDLESSLESLVFDLRTKKRISEAKEELKESKKPKKDEVKETKELKKVKKGEIRDLKTKTREDPKENRKTKKEKFVESQVESESSVLNDSPFPEDDSEGLHSDSREEKQNTKSARERAGQDMGLEHGFEKPLDSAMSAEEDTDVRGRRKKKTPRKAEDTRENRKLENKNAFLEKKTVPKKQRNQDRSKSAAELEKLMPVSAQTPKGRRLSGEERGLWSTDSAEEDKETKRNESKEKYQKRHDSDKEEKGRKEPKGLKTLKEIRNAFDLFKLTPEEKNDVSENNRKREEIPLDFKTIDDHKTKENKQSLKERRNTRDETDTWAYIAAEGDQEVLDSVCQADENSDGRQQILSLGMDLQLEWMKLEDFQKHLDGKDENFAATDAIPSNVLRDAVKNGDYITVKVALNSNEEYNLDQEDSSGMTLVMLAAAGGQDDLLRLLITKGAKVNGRQKNGTTALIHAAEKNFLTTVAILLEAGAFVNVQQSNGETALMKACKRGNSDIVRLVIECGADCNILSKHQNSALHFAKQSNNVLVYDLLKNHLETLSRVAEETIKDYFEARLALLEPVFPIACHRLCEGPDFSTDFNYKPPQNIPEGSGILLFIFHANFLGKEVIARLCGPCSVQAVVLNDKFQLPVFLDSHFVYSFSPVAGPNKLFIRLTEAPSAKVKLLIGAYRVQLQ
modifications: left off: Flag, end not stated, kept
MPP8–GLP interaction in cells [1]: abrogates MPP8–GLP interaction in cells | interaction of hDNMT3A with MPP8 in cells [2]: abrogate binding to hDNMT3a
